Laboratory results: ChEMBL document CHEMBL2384967, “Benzimidazole-based antibacterial agents against Francisella tularensis” (Bioorg Med Chem, 2013)
Converted amounts (≈) assume the structure as drawn.

Assays:
Vero = assay: Cytotoxicity against african green monkey vero cells after 3 days; type: cell-based; settings: Chlorocebus sabaeus, 72 h
How it was run: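 Vero cells grown in L15 medium without CO2, 1.25×10^5 per well. Triplicate 2-fold drug dilutions from 200 µg/mL, with resazurin at a final 25 µg/mL, for 3 days at 37 °C. LD is the lowest concentration that inhibits growth, with no resazurin reduction.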

Francisella tularensis [1] = assay: Antibacterial activity against Francisella tularensis LVS after 18 hrs by Microplate Alamar Blue assay; type: functional
Francisella tularensis [2] = assay: Antibacterial activity against Francisella tularensis LVS at 1 ug/ml by Microplate Alamar Blue assay; type: functional; settings: read-out: GI
Francisella tularensis [3] = assay: Antibacterial activity against Francisella tularensis LVS at 0.2 ug/ml by Microplate Alamar Blue assay; type: functional; settings: read-out: GI
Francisella tularensis [4] = assay: Antibacterial activity against Francisella tularensis LVS infected in mouse RAW 264.7 macrophages assessed as log reduction in CFU at 2 to 50 ug/ml after 18 hrs relative to control; type: functional
Francisella tularensis [5] = assay: Antibacterial activity against Francisella tularensis LVS infected in mouse RAW 264.7 macrophages after 18 hrs; type: functional

Row | Structure (SMILES) | IC50 (Vero) [µg/mL] | MIC90 (Francisella tularensis [1]) [µg/mL] | inhibition of growth at 1 µg/mL (Francisella tularensis [2]) [%] | inhibition of growth at 0.2 µg/mL (Francisella tularensis [3]) [%] | FC (Francisella tularensis [4]) | Activity (Francisella tularensis [5])
1 | CCOC(=O)Nc1cc(N)c2[nH]c(-c3ccc(Br)cc3)nc2c1 | > 200 | 2.99 (≈ 7.97 µM) | > 90 |  |  | 
2 | CCN(CC)c1cc2[nH]c(-c3ccccc3)nc2cc1NC(=O)c1ccc(C)cc1 | > 200 | 12.9 (≈ 32.4 µM) | > 90 | 40 |  | 
3 | CCN(CC)c1cc2[nH]c(-c3ccc(C)cc3)nc2cc1NC(=O)C1CCC1 | > 200 | 1.16 (≈ 3.08 µM) | > 90 | 40 |  | 
4 | CCOC(=O)Nc1cc(N)c2[nH]c(-c3cc(C)cc(C)c3)nc2c1 | > 200 | 4.33 (≈ 13.3 µM) | > 90 |  |  | 
5 | CCOC(=O)Nc1cc(NC(=O)c2ccccc2)c2[nH]c(-c3ccc(C(=O)OC)cc3)nc2c1 | 650 (≈ 1420 µM) |  | > 90 | 40 |  | 
6 | CCOC(=O)Nc1cc(NC(=O)C2CCCCC2)c2[nH]c(-c3ccc(C(=O)OC)cc3)nc2c1 | > 200 | 1.5 (≈ 3.23 µM) | > 90 | 40 |  | 
7 | CCOC(=O)Nc1cc(NC(=O)c2ccccc2)c2[nH]c(-c3ccco3)nc2c1 | > 200 | 3.8 (≈ 9.73 µM) | > 90 | 40 |  | 
8 | O=C(Nc1cc2nc(C3CCCCC3)[nH]c2cc1N1CCCC1)C1CC1 | > 200 | 2.1 (≈ 5.96 µM) | > 90 |  |  | 
9 | CCN(CCN(C)C)c1cc2[nH]c(C3CCCCC3)nc2cc1NS(=O)(=O)c1ccccc1 | > 200 | 35.8 (≈ 76.2 µM) | > 90 |  |  | 
10 | CCN(CC)c1cc2[nH]c(-c3ccc(F)cc3)nc2cc1NC(=O)C1CCC1 | > 200 | 4.84 (≈ 12.7 µM) | > 90 |  |  | 
11 | CCOC(=O)Nc1cc(NC(=O)c2ccccc2OC)c2[nH]c(-c3ccc(Br)cc3)nc2c1 | > 200 | 1.4 (≈ 2.75 µM) | > 90 |  |  | 
12 | CC(C)(C)OC(=O)Nc1cc(NC(=O)OCc2ccccc2)c2[nH]c(-c3ccccc3)nc2c1 | > 200 | 0.35 (≈ 0.763 µM) | > 90 |  |  | 
13 | O=C(Nc1cc2nc(-c3ccco3)[nH]c2cc1N1CCCCC1)c1cccc2ccccc12 | > 200 | 2.4 (≈ 5.5 µM) | > 90 |  | 2 | Dose-dependent effect
14 | CN(C)CCN(C)c1cc2[nH]c(C3CCCCC3)nc2cc1NS(=O)(=O)c1ccccc1 | > 200 | 48.6 (≈ 107 µM) | > 90 |  |  | 
15 | CCN(CC)c1cc2[nH]c(-c3ccccc3OC)nc2cc1NC(=O)C1CCC1 | > 200 | 7.59 (≈ 19.3 µM) | > 90 |  |  | 
16 | CCN(CC)c1cc2[nH]c(-c3ccccc3OC)nc2cc1NC(=O)c1ccccc1OC | > 200 | 4.85 (≈ 10.9 µM) | > 90 |  |  | 
17 | CCOC(=O)Nc1cc(NC(=O)c2ccc(F)cc2)c2[nH]c(-c3ccco3)nc2c1 | > 200 | 2.8 (≈ 6.86 µM) | > 90 | 40 |  | 
18 | CCOC(=O)Nc1cc(NC(=O)c2ccc(OC)cc2)c2[nH]c(-c3ccc(C(=O)OC)cc3)nc2c1 | > 200 |  | > 90 | 40 |  | 
19 | CCOC(=O)Nc1cc(NC(=O)c2ccccc2)c2[nH]c(-c3ccc(Br)cc3)nc2c1 | > 200 | 0.48 (≈ 1 µM) | > 90 |  |  | 
20 | CCOC(=O)Nc1cc(NC(=O)C2CCCC2)c2[nH]c(-c3ccc(Br)cc3)nc2c1 | > 200 | 0.75 (≈ 1.59 µM) | > 90 |  |  | 
21 | O=C(Nc1cc2nc(-c3cccs3)[nH]c2cc1N1CCCCC1)OCc1ccccc1 | > 200 | 0.98 (≈ 2.27 µM) | > 90 |  | 2 | Dose-dependent effect
22 | COc1ccccc1C(=O)Nc1cc2nc(-c3ccco3)[nH]c2cc1N1CCCCC1 | > 200 | 2.1 (≈ 5.04 µM) | > 90 |  | 2 | Dose-dependent effect
23 | COc1ccccc1C(=O)Nc1cc2nc(-c3cccs3)[nH]c2cc1N1CCCCC1 | > 200 | 1.6 (≈ 3.7 µM) | > 90 |  |  | 
